Arr AP2 block: inhibitors of beta-arrestin/AP2 binding, primary screen, biochemical, GPCR trafficking, flow cytometry; beta-arrestin 1 C-terminal peptide binding to AP2 beta2-adaptin appendage (human); FITC-arrestin peptide / GST-AP2 beads; AP2 beta2 appendage carries R879A mutation; inhibition, % at 10 µM; 340,000 tested, 0.31% active; AID 504490, 2011;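 active = inhibition above a set limit, near 3 SD of compounds lacking own fluorescence, cut at about 54% in these data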;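 note: plate controls were DMSO wells for no effect and 5 µM unlabelled arrestin peptide for full effect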
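Test system: GST-tagged AP2 beta2-adaptin appendage (R879A) on 4 µm glutathione beads; also added: fluorescein-tagged arrestin peptide at 50 nM final; timing: 12 min plus 1 h, RT; signal: flow cytometry, FL1 (488/535 nm); read-out: percent drop in bead-associated FITC signal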
m5-HT2A agonist: mouse Htr2a agonists via beta-arrestin recruitment, primary screen, cell-based, luminescence; activation, % at 7.6 µM; 5-hydroxytryptamine receptor 2A (Mus musculus), P35363; CHO-K1 mHTR2A beta-arrestin complementation; percent of 30 µM serotonin response; 360,000 tested, 0.66% active;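 active = activation above a run cutoff, the mean activation of all tested compounds plus 3 SD, cut at about 14% in these data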;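 note: 0% = plate median of compound wells and 100% = 30 µM serotonin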
HGIII-sPLA2 inh: human group III sPLA2 inhibitors, primary screen, biochemical, QFRET, BODIPY PC-A2 liposome substrate | 370,000 tested, 0.56% active | Group 3 secretory phospholipase A2 (Homo sapiens), Q9NZ20 | QFRET BODIPY PC-A2 liposome hydrolysis, fluorescence | inhibition, % at 12.2 µM;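 active = inhibition above mean plus 3 SD of compounds lying within the high and low control bounds, cut at about 19% in these data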;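 note: 0% = median of test compound wells and 100% = no enzyme DMSO wells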
NRP1-CendR mod: modulators of CendR peptide binding to NRP-1, primary screen, biochemical, fluorescence polarization, uHTS. Neuropilin-1 (Homo sapiens), O14786. FAM-RPARPAR peptide binding to NRP-1. inhibition, % at 25 µM. 360,000 tested, 0.85% active. AID 602438, 2012;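 active = inhibition or corrected inhibition above about 18%, plus a signal ratio from 0.5 to 1.5, limit read from the data, passing the limit was not always enough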
Target sequence (O14786 whole entry, looked up): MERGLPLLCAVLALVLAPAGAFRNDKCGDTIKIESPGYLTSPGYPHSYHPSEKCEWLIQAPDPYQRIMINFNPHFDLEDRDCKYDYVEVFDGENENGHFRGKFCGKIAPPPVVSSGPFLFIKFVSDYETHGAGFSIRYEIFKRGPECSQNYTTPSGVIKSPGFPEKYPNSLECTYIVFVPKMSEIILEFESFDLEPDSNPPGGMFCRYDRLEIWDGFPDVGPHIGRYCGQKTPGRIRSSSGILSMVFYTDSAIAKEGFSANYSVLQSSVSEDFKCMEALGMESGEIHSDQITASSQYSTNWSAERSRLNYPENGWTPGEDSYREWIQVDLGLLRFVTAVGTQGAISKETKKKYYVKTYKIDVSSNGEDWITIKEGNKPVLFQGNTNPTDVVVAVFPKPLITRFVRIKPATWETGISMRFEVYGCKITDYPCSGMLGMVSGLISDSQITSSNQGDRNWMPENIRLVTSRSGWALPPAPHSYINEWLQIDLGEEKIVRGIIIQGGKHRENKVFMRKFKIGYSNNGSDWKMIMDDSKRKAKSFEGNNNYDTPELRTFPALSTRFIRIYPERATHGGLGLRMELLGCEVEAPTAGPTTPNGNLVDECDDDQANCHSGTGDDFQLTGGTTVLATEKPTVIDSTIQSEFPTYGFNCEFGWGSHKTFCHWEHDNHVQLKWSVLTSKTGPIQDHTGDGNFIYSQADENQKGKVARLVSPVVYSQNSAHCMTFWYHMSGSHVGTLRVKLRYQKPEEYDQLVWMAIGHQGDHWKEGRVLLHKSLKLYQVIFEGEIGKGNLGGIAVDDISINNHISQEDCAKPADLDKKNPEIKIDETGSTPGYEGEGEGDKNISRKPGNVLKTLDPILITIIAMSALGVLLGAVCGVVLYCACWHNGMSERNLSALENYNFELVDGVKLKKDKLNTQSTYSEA
M18AAP inhibitor: PfM18AAP inhibitors, malaria aminopeptidase, primary screen, biochemical, QFRET, recombinant enzyme; M18 aspartyl aminopeptidase (Plasmodium falciparum 3D7); H-Glu-NHMec fluorogenic cleavage; inhibition, % at 7.35 µM; 290,000 tested, 1.2% active; AID 1822, 2009;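 active = inhibition above the campaign mean inhibition over all tested compounds plus 3 SD, cut at about 28% in these data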;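 note: 0% = plate median of test compound wells and 100% = 2 mM ZnCl2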
Hep lipid drop: inhibitors of hepatocyte lipid droplet formation, primary screen, imaging, high-throughput imaging, BODIPY stain; AML12 mouse hepatocytes, oleate lipid droplets; inhibition, % at 6.5 µM; 240,000 tested, 0.4% active;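 active = lipid droplet intensity inhibited by at least 50%, with more than 500 cells counted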
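Test system: AML12 hepatocytes (mouse); reagent: oleate loading, 100 µM; dosing: one dose, 6.5 µM compound; incubation: overnight exposure; signal: fluorescence imaging, 20x objective, two fields per well; read-out basis: % inhibition of corrected integrated BODIPY droplet signal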
sPLA2 confirm: human group III sPLA2 inhibitors, confirmation, biochemical, QFRET, triplicate; AID 743280, 2014; shares compounds with HGIII-sPLA2 inh; inhibition, % at 12.2 µM; 2,000 tested, 34% active; recombinant hGIII-sPLA2, BODIPY PC-A2 QFRET fluorescence;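 active = mean inhibition across triplicates above the hit cutoff set in the earlier primary screen, cut at about 19% in these data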;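 note: 0% = enzyme with DMSO and 100% = DMSO wells lacking enzyme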
535nm interf: 535nm fluorescence optical interference, confirmation, artefact control for HGIII-sPLA2 inhibitor project, biochemical, QFRET; shares compounds with HGIII-sPLA2 inh; BODIPY FL product fluorescence interference; inhibition, % at 12.2 µM; 2,000 tested, 8.5% active; AID 743282, 2014;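 active = average inhibition above the solvent-only control mean plus 3 SD, cut at about 6% in these data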;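 note: 0% = DMSO with substrate plus product and 100% = DMSO with substrate alone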
535nm interf DR: 535nm fluorescence optical interference, dose response, artefact control for HGIII-sPLA2 inhibitor project, biochemical, QFRET; shares compounds with HGIII-sPLA2 inh; BODIPY FL product fluorescence interference, cell-free; IC50, µM; 240 tested, under 10 active; AID 743455, 2014;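 active = IC50 at or below 10 µM; inactive = IC50 above 10 µM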
* hit, by the source's call; / = not tested or not shown. This is a sample that favours compounds with a hit; in the whole collection about 3.3% have one here.

SMILES	Arr AP2 block	m5-HT2A agonist	HGIII-sPLA2 inh	NRP1-CendR mod	M18AAP inhibitor	Hep lipid drop	sPLA2 confirm	535nm interf	others
CCOC(=O)C(=O)NNc1ccc(F)cc1	43.6	4.7	21.2*	0.7	1.6	16.7	-2.4	-3.6
CCNC(=O)C1(C)CCCN(C(=O)c2ccc3c(c2)C(C)(C)CCC3(C)C)C1 (configuration not stated)	/	2.1	0.0	10.6	/	/	/	/
CN(C(=O)c1cccc(NC(=O)Cc2ccc(NC(=O)C3CCCN(C(=O)C4CCC4)C3)cc2)c1)C1CCCCC1 (configuration not stated)	6.8	0.3	-22.4	7.5	/	/	/	/
COc1ccc(CNC(=O)c2ccc(-n3ccnc3)c3ccoc23)cc1OC	/	-2.0	-6.9	-13.8	/	/	/	/
CC1(c2nnnn2Cc2ccccc2)CSCC(=O)N1Cc1cccs1 (configuration not stated)	/	/	2.5	/	/	/	/	/
O=C(NCC[C@@H]1CC[C@@H](NS(=O)(=O)Cc2ccccc2)[C@@H](CO)O1)C1CC1	/	-0.9	0.0	7.8	/	/	/	/
CC1=C(C(=O)N(C)C)CC(CC(=O)NCc2cccc3ccccc23)C(=O)N1CCCN1CCCC1=O (configuration not stated)	/	3.7	21.2*	-14.9	/	/	-2.8	-7.0
CCCSc1nc2c([nH]1)c(=O)n(C)c(=S)n2C	-0.6	0.0	19.7*	2.6	/	/	6.7	1.1
CCOC(=O)c1cnc(-n2[nH]c(C)c(Cc3ccccc3)c2=O)[nH]c1=O	-0.7	0.8	23.1*	-4.6	4.4	22.5	19.8*	-4.9
Nc1ccc2c3c(ccc([N+](=O)[O-])c13)CC2	/	-2.3	23.0*	2.8	/	/	33.9*	6.6*
Cc1ccc(S(=O)(=O)N(C)C)cc1NC(=O)C(C)OC(=O)c1ccc2c(=O)n3c(nc2c1)CCC3 (configuration not stated)	5.1	-6.1	5.9	-1.8	/	/	/	/
CCS(=O)(=O)C1=NN2C(=N)/C(=C\c3ccc(OC(=O)c4ccco4)c(Br)c3)C(=O)N=C2S1	/	/	/	/	-0.3	-8.5	/	/
N#C/C(=N\Nc1ccc(Cl)cc1)C(N)=S	27.9	7.7	0.5	3.2	4.7	-26.0	/	/
S=C(Nc1ccccc1Oc1ccccc1)Nc1cccc(Cl)c1Cl	9.1	-2.0	21.6*	28.2*	3.0	11.2	30.1*	6.7*
Cc1cc(C(=O)Cn2ncc(Cl)c(Cl)c2=O)c(C)n1CC(F)(F)F	10.8	10.5	-10.2	-5.8	9.2	-13.0	/	/
Fc1cnc(N2CCN(c3ccccc3)CC2)nc1N1CCN(c2ccccc2)CC1	22.7	7.6	21.3*	2.1	-0.7	41.7	-0.7	-6.5
O=C(NC1C2CCCC1CN(C1CC1)C2)c1ccc(Cl)cc1 (configuration not stated)	29.4	2.5	19.5*	-5.8	-10.1	-9.3	19.2	-5.5
O=C(NCC1CCCO1)c1ccc(COc2ccc(F)cc2)o1 (configuration not stated)	3.3	-0.9	2.8	2.5	-6.6	-6.0	/	/
CC(=O)Nc1ccc(NC(C)=C(C#N)C#N)cc1	10.9	0.9	19.7*	-4.2	-1.1	4.6	-1.5	-2.6
